The values below come from ChEMBL document CHEMBL1138845, “Design of non-nucleoside inhibitors of HIV-1 reverse transcriptase with improved drug resistance properties. 2” (J Med Chem, 2004).

For orientation: IC50 means the concentration at which inhibition is half-maximal.

Some results are limits rather than exact numbers.

Test [1] concerns MT4. The test can be described thus: Inhibitory concentration against wild type human immunodeficiency virus type 1 was determined by MT-4 assay. It is filed as functional, cell-based.
Test [2] relates to Human immunodeficiency virus 1. The test can be described thus: Inhibitory concentration against wild type human immunodeficiency virus type 1 was determined by recombinant virus assay. Type of test: functional, organism-based. The gist of the method: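 Isogenic recombinant HIV-1 carrying wild-type RT, tested in parallel with a panel of NNRTI-resistant RT mutants built on the same background; activity reported as IC50.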

In test [3] the test system is MT4. The test can be described thus: Ratio of cytotoxic concentration to that of inhibitory concentration as selectivity index was determined by MT-4 assay. It is filed as functional, Homo sapiens. The method in brief:
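Index is the IC50 in uninfected MT4 cells divided by the antiviral IC50 in MT4 cells infected with wild-type HIV-1 or the nevirapine-resistant strain carrying RT mutation Y181C.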

The subject of test [4] is HeLa. The experiment in a line: Inhibitory concentration against human immunodeficiency virus type 1 (with V108I/Y181C resistant mutation) was determined in HeLa-CD4 MAGI assay. It is filed as functional, cell-based. The gist of the method: (§1)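 Tested against a panel of recombinant, isogenic HIV-1 viruses, wild type and NNRTI-resistant strains carrying engineered single or double RT mutations. The readout was IC50.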

In test [5] the test system is HeLa. The experiment in a line: Inhibitory concentration against human immunodeficiency virus type 1 (with G190A resistant mutation) was determined in HeLa-CD4 MAGI assay. It is filed as functional, cell-based. The method in brief:
as §1

Test [6] has as its system HeLa. The experiment in a line: Inhibitory concentration against human immunodeficiency virus type 1 (with K103N/V108I resistant mutation) was determined in HeLa-CD4 MAGI assay. Type of test: functional, cell-based. The method in brief:
as §1

Test [7] relates to HeLa. The experiment in a line: Inhibitory concentration against human immunodeficiency virus type 1 (with V108I resistant mutation) was determined in HeLa-CD4 MAGI assay. It is filed as functional, cell-based. The method in brief:
as §1

In test [8] the test system is MT4. The test can be described thus: Inhibitory concentration against nevirapine resistant strain (with Y181C mutation in HIV-1 RT gene) of human immunodeficiency virus type 1 was determined by MT-4 assay. It is filed as functional, cell-based.
Test [9] deals with HeLa. The experiment in a line: Inhibitory concentration against human immunodeficiency virus type 1 (with K103N resistant mutation) was determined in HeLa-CD4 MAGI assay. Type of test: functional, cell-based. The gist of the method:
as §1

Test [10] has as its system HeLa. The experiment in a line: Inhibitory concentration against human immunodeficiency virus type 1 (with Y188C resistant mutation) was determined in HeLa-CD4 MAGI assay. Type of test: functional, cell-based. The gist of the method: as §1
Test [11] deals with HeLa. The experiment in a line: Inhibitory concentration against human immunodeficiency virus type 1 (with Y181C resistant mutation) was determined in HeLa-CD4 MAGI assay. It is filed as functional, cell-based. The gist of the method:
as §1

Test [12] relates to HeLa. The test can be described thus: Inhibitory concentration against human immunodeficiency virus type 1 (with K103N/G190A resistant mutation) was determined in HeLa-CD4 MAGI assay. Type of test: functional, cell-based. The gist of the method: as §1
Test [13] has as its system HeLa. The test can be described thus: Inhibitory concentration against human immunodeficiency virus type 1 (with V106A/Y181C resistant mutation) was determined in HeLa-CD4 MAGI assay. It is filed as functional, cell-based. The method in brief:
as §1

For test [14], the system named is HeLa. The test can be described thus: Inhibitory concentration against human immunodeficiency virus type 1 (with K103N/Y181C resistant mutation) was determined in HeLa-CD4 MAGI assay. It is filed as functional, cell-based. The gist of the method: as §1
Test [15] deals with HeLa. The test can be described thus: Inhibitory concentration against human immunodeficiency virus type 1 (with V106A resistant mutation) was determined in HeLa-CD4 MAGI assay. Type of test: functional, cell-based. The gist of the method: as §1

For `CCOc1c(O)nc2ccc(Cl)cc2c1OCC1CCC1`, the IC50 with MT4 [1] was 290 nM; in [2] it was 340 nM; in the test with HeLa [4], more than 2000 nM; in the test with HeLa [5], 170 nM; in the test on HeLa [6], more than 2000 nM; with HeLa [7], 890 nM. Further, the IC50 in the test on MT4 [8] was 2090 nM; in the test with HeLa [9], more than 2000 nM; with HeLa [10], 390 nM; with HeLa [11], more than 2000 nM; with HeLa [12], more than 2000 nM; in the test with HeLa [13], more than 2000 nM. The IC50 with HeLa [14] and in the test with HeLa [15] was more than 2000 nM in each case. Also, the Ratio with MT4 [3] is recorded as more than 8000.

With `N#Cc1c(O)nc2ccccc2c1OCC1CCC1`, the IC50 was more than 8000 nM with MT4 [1]; more than 2000 nM in test [2]; more than 2000 nM in the test on HeLa [4]; more than 2000 nM with HeLa [5]; more than 2000 nM with HeLa [6]; more than 2000 nM in the test on HeLa [7]. Also, the IC50 was more than 8000 nM in the test with MT4 [8]; more than 2000 nM in the test on HeLa [9]; more than 2000 nM with HeLa [10]; more than 2000 nM in the test on HeLa [11]; more than 2000 nM in the test on HeLa [12]; more than 2000 nM in the test on HeLa [13]. The half-inhibitory concentration (IC50) with HeLa [14] and with HeLa [15] was more than 2000 nM throughout. The Ratio in the test with MT4 [3] was more than 8000.

`CC(C)c1c(O)nc2ccc(Cl)cc2c1OCC1CCC1`: the IC50 is 29 nM in the test on MT4 [1]; 15 nM in test [2]; 440 nM with HeLa [4]; 9 nM in the test with HeLa [5]; more than 2000 nM in the test with HeLa [6]; 79 nM with HeLa [7]. For the same molecule, the IC50 amounted to 230 nM in the test on MT4 [8]; 560 nM in the test on HeLa [9]; 32 nM with HeLa [10]; 210 nM with HeLa [11]; 560 nM in the test on HeLa [12]; 1900 nM in the test with HeLa [13]. Also, the half-inhibitory concentration (IC50) with HeLa [14] was more than 2000 nM; in the test with HeLa [15], 380 nM. Also, in the test with MT4 [3], the Ratio is more than 500.

Take `CCOc1c(O)nc2ccc(F)cc2c1OCC1CCC1`: the 50% inhibitory concentration (IC50) was 470 nM with MT4 [1]; 580 nM in [2]; more than 2000 nM with HeLa [4]; 86 nM with HeLa [5]; more than 2000 nM in the test on HeLa [6]; 1500 nM in the test on HeLa [7]. The IC50 with MT4 [8] is 1070 nM; in the test with HeLa [9], more than 2000 nM; in the test on HeLa [10] it was 360 nM; in the test with HeLa [11], more than 2000 nM; in the test on HeLa [12], more than 2000 nM; with HeLa [13] it was more than 2000 nM. Also, the IC50 in the test on HeLa [14] and with HeLa [15] was more than 2000 nM each time. In addition, the Ratio with MT4 [3] is on record as more than 8000.

For the molecule `CCCc1c(O)nc2ccc(Cl)cc2c1OCC1CCC1`, the 50% inhibitory concentration (IC50) with MT4 [1] is 72 nM; in test [2] it was 36 nM; with HeLa [4], 600 nM; in the test on HeLa [5], 15 nM; in the test with HeLa [6], more than 2000 nM; in the test with HeLa [7], 77 nM. Further, the IC50 in the test on MT4 [8] was 390 nM; with HeLa [9], 980 nM; in the test with HeLa [10] it was 16 nM; in the test with HeLa [11] it was more than 2000 nM; in the test on HeLa [12], 1300 nM; in the test on HeLa [13] it was 630 nM. Moreover, the half-inhibitory concentration (IC50) in the test with HeLa [14] was more than 2000 nM; with HeLa [15], 124 nM. Besides, in the test on MT4 [3], the Ratio is listed as more than 40000.

`CC(C)c1c(O)nc2ccc(F)cc2c1OCC1CCC1`: the IC50 with MT4 [1] was 26 nM; in test [2], 49 nM; with HeLa [4], 700 nM; in the test on HeLa [5] it was 16 nM; with HeLa [6], more than 2000 nM; in the test on HeLa [7], 440 nM. Also, the IC50 is 230 nM in the test on MT4 [8]; 1700 nM in the test with HeLa [9]; 30 nM in the test on HeLa [10]; 280 nM with HeLa [11]; 530 nM in the test with HeLa [12]; more than 2000 nM in the test with HeLa [13]. Also, the 50% inhibitory concentration (IC50) is more than 2000 nM in the test on HeLa [14] and 1900 nM in the test with HeLa [15]. In addition, in the test with MT4 [3], the Ratio is more than 500.

Take `CCCc1c(O)nc2cc(OC)ccc2c1OCC1CCC1`: the IC50 in the test on MT4 [1] is more than 8000 nM; in [2] it was more than 2000 nM; in the test with HeLa [4], more than 2000 nM; in the test with HeLa [5], more than 2000 nM; in the test with HeLa [6], more than 2000 nM; in the test with HeLa [7], more than 2000 nM. Moreover, the IC50 was more than 8000 nM with MT4 [8]; more than 2000 nM with HeLa [9]; more than 2000 nM in the test on HeLa [10]; more than 2000 nM in the test with HeLa [11]; more than 2000 nM in the test with HeLa [12]; more than 2000 nM with HeLa [13]. Further, the IC50 in the test on HeLa [14] and in the test on HeLa [15] was more than 2000 nM throughout. For the same molecule, in the test on MT4 [3], the Ratio was more than 8000.
